ChEMBL document CHEMBL1155036, “Synthesis and biological activity of some new flavonyl-2,4-thiazolidinediones” (Bioorg Med Chem, 2008)

Tests used:
[1] = target: Aldo-keto reductase family 1 member B1 (Rattus norvegicus) (UniProt P07943); assay: Inhibition of rat kidney aldose reductase activity assessed as NADPH oxidation at 100 uM
Procedure, shortened: (§1)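 Assay in 0.067 M phosphate buffer, pH 6.2, with NADPH (2 × 10^-5 M final) and DL-glyceraldehyde substrate (5 × 10^-5 M final). The 340 nm absorbance decrease is followed for 5 min at 37 °C. Drug is added from a 10^-4 M stock in 50% DMF/50% methanol. Percent inhibition is measured at this single drug concentration, and IC50 from a concentration series. Triplicates; mean ± SD of three experiments.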

INS1 [2] = assay: Insulinotropic activity in rat INS1 cells assessed as glucose-mediated insulin release at 10 ug/ml by radioimmunoassay relative to glucose; type: functional
Procedure, shortened: (§2)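 Rat INS-1 cells are grown 4–6 days to half confluence in RPMI with 10% FCS and penicillin/streptomycin. Cells are washed, then incubated 90 min at 37 °C in KRBH (10 mM HEPES, 0.5% BSA) at 5.6 mM glucose, with or without compound. Secreted insulin is measured by radioimmunoassay with a rat insulin standard and corrected for solvent (ethanol, DMSO). Results are normalized to 5.6 mM glucose = 100%. Mean ± SEM, N = 4–8; ANOVA with Newman–Keuls.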

INS1 [3] = assay: Insulinotropic activity in rat INS1 cells assessed as glucose-mediated insulin release at 1 ug/ml by radioimmunoassay relative to glucose; type: functional; procedure, shortened: as §2
[4] = target: Aldo-keto reductase family 1 member B1 (Rattus norvegicus, UniProt P07943); assay: Inhibition of rat kidney aldose reductase activity assessed as NADPH oxidation; procedure, shortened: as §1

inhibition [1]	IC50 [4]	Compound	Activity (INS1 [2])	Activity (INS1 [3])
14.4%		CCOC(=O)CN1C(=O)S/C(=C\c2ccc3oc(-c4ccccc4)cc(=O)c3c2)C1=O	98.52%	93.28%
12.9%		CCOC(=O)CN1C(=O)S/C(=C\c2cccc(-c3cc(=O)c4ccccc4o3)c2)C1=O	98.43%	103.4%
6.74%		CCOC(=O)CN1C(=O)S/C(=C\c2ccc(-c3cc(=O)c4ccccc4o3)cc2)C1=O	128.6%	106.2%
44.6%		O=C(O)CN1C(=O)S/C(=C\c2ccc(-c3cc(=O)c4ccccc4o3)cc2)C1=O	91.88%	102.4%
56.3%	852 nM	O=C(O)CN1C(=O)S/C(=C\c2ccc3oc(-c4ccccc4)cc(=O)c3c2)C1=O	80.92%	101.3%
22.1%		O=C1NC(=O)/C(=C/c2cccc(-c3cc(=O)c4ccccc4o3)c2)S1	18.95%	79.76%
64.9%	683 nM	O=C1NC(=O)/C(=C/c2ccc3oc(-c4ccccc4)cc(=O)c3c2)S1	158.9%	82.55%
86.6%	415 nM	O=C(O)CN1C(=O)S/C(=C\c2cccc(-c3cc(=O)c4ccccc4o3)c2)C1=O	84.09%	98.1%
88.7%	432 nM	O=C1NC(=O)/C(=C/c2ccc(-c3cc(=O)c4ccccc4o3)cc2)S1	23.79%	55.7%
		COc1ccc(Cl)cc1C(=O)NCCc1ccc(S(=O)(=O)NC(=O)NC2CCCCC2)cc1 [GLYBURIDE]		179.6%
